Source: PMC11661117 (bioRxiv, 2025)

Key:
[1] = system: HSV-1 strain K26 (GFP-expressing); experiment: 3D bioprinted HSE, submerged model, apical HSV-1 infection, GFP signal; assay type: cell-based; conditions: for Emax: Human alphaherpesvirus 1, 48 h, read-out: submerged Max Inhibition (%); for submerged Curve Class: CRC class for HSV-1 inhibition
Method in brief: (§1)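 Skin equivalent: printed fibrin/gelatin/collagen dermis with tdTomato-labelled fibroblasts and 20,000 keratinocytes on a transwell. One day after keratinocyte seeding, GFP HSV-1 K26 (MOI 0.1) was added apically and test compound to the basal medium, and tissues fixed at 48 hpi. GFP and tdTomato total fluorescence were read from 4X z-stack maximum projections within a ~4 mm circular mask. Values were normalised to DMSO-infected and uninfected wells. Triplicate dose-response, curve-classed.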

[2] = system: tdTomato fibroblasts; experiment: 3D bioprinted HSE, submerged model, tdTomato signal; assay type: cell-based, human; conditions: for CC50: read-out: submerged CC50, tdTomato fibroblasts, triplicate
Method in brief: as §1

[3] = system: HSV-1 strain K26 (GFP-expressing); experiment: 3D bioprinted HSE, ALI model, basolateral HSV-1 infection, GFP signal; assay type: cell-based; conditions: for Emax: Human alphaherpesvirus 1, 48 h, read-out: ALI Max Inhibition (%); for ALI Curve Class: CRC class for HSV-1 inhibition
Method in brief: (§2)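 Bioprinted dermal base (fibrinogen, gelatin, collagen I) on a transwell membrane, with 20,000 keratinocytes seeded on top and tdTomato-labelled fibroblasts. Four days after air-lift, GFP HSV-1 K26 (MOI 0.1, in cornification medium) and test compound were added basally, and tissues fixed at 48 hpi. Imaging: 4X z-stack maximum projection, edge mask and ≥14.8 µm object filter. GFP and tdTomato were normalised to infected DMSO and uninfected controls (tdTomato floor 0). Triplicate dose-response, curve-classed.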

[4] = system: HSV-1 strain K26 (GFP-expressing); assay type: cell-based; conditions: 2D monoculture
[5] = 3D bioprinted HSE, ALI model, tdTomato signal; assay type: cell-based, human; conditions: human
Method in brief: as §2

[6] = system: HSV-1 strain K26 (GFP-expressing); assay type: cell-based; conditions: 2D monoculture; for selectivity ratio: read-out: selectivity index in fibroblasts
[7] = 3D bioprinted HSE, submerged model, tdTomato signal; assay type: cell-based, human; conditions: human
Method in brief: as §1

[8] = system: primary keratinocytes; experiment: 2D cytotoxicity in uninfected primary keratinocytes; assay type: cell-based, human; conditions: absence of viral infection
[9] = system: tdTomato fibroblasts; experiment: 3D bioprinted HSE, ALI model, tdTomato signal; assay type: cell-based, human; conditions: read-out: ALI CC50; tdTomato fibroblasts, triplicate
Method in brief: as §2

[10] = Human alphaherpesvirus 1, read-out: submerged IC50 (μM)
[11] = Human alphaherpesvirus 1, read-out: ALI IC50 (μM)
[12] = read-out: submerged IC50, triplicate, 48HPI

| Compound | CC50 at 48 h [5] | Emax [1] | IC50 [1, 10] | CC50 at 48 h [7] | Emax [3] | IC50 [3, 11] | further results |
| --- | --- | --- | --- | --- | --- | --- | --- |
| Nc1nc2c(ncn2COCCO)c(=O)[nH]1 [Acyclovir] |  |  |  |  |  |  | IC50 ([1]; submerged tissues, assay validation, fig. S5): 0.36 µM; cytotoxic effects on the fibroblasts ([2]; submerged and ALI models, tdTomato signal): minimal cytotoxic effects; IC50 ([3]; Human alphaherpesvirus 1): < 0.04 µM |
| Cc1cccc(C)c1N(CC(=O)Nc1ccc(-c2ncon2)cc1)C(=O)C1CCS(=O)(=O)CC1 [Amenamevir] | > 10000 nM | 85.3% | 0.27 µM | > 10000 nM | 112% | 0.16 µM | selectivity index in keratinocytes [4]: > 250; selectivity index in fibroblasts [6]: > 400 |
| COc1ccc(-c2nc(N3CCOCC3)c3sc(CN(C)c4ncc(C(=O)NO)cn4)cc3n2)cn1 [Fimepinostat] | > 10000 nM | 87.4% | 1.48 µM | > 10000 nM | 88.6% | < 0.04 µM | inhibition of viral GFP expression in keratinocytes [4]: at least 50% |
| Nc1ccn([C@@H]2O[C@H](CO)[C@@H](O)C2(F)F)c(=O)n1 [Gemcitabine] | > 10000 nM | 99.8% | 0.19 µM | > 10000 nM | 102% | 0.16 µM | selectivity ratio [6]: > 750; toxicity in keratinocytes [8]: showed toxicity in keratinocytes |
| CC(C)c1cnn2c(NCc3ccccc3-n3cccn3)nc(OC3CCCNC3)nc12 (centres unmarked) [LDC4297] |  |  |  |  |  |  | CC50 [9]: > 10000 nM; submerged Curve Class ([1]; triplicate): −2.1; IC50 [1, 12]: 0.68 µM; submerged Max Inhibition (%) ([1]; triplicate, 48HPI): 94.82%; CC50 [2]: > 10000 nM; ALI Curve Class ([3]; triplicate): −1.1; IC50 ([3]; read-out: ALI IC50, triplicate, 48HPI): 0.11 µM; ALI Max Inhibition (%) ([3]; triplicate, 48HPI): 99.87% |
| CC(=O)O[C@H]1C[C@H](O[C@H]2[C@@H](O)C[C@H](O[C@H]3[C@@H](O)C[C@H](O[C@H]4CC[C@@]5(C)[C@H](CC[C@@H]6[C@@H]5C[C@@H](O)[C@]5(C)[C@@H](C7=CC(=O)OC7)CC[C@]65O)C4)O[C@@H]3C)O[C@@H]2C)O[C@H](C)[C@H]1O[C@@H]1O[C@H](CO)[C@@H](O)[C@H](O)[C@H]1O [Lanatoside C] | > 10000 nM | 107% | 0.09 µM | 2490 nM | 99.5% | 0.08 µM | selectivity ratio [6]: > 750; toxicity in keratinocytes [8]: showed toxicity in keratinocytes |
| O=C(Nc1ccc([N+](=O)[O-])cc1Cl)c1cc(Cl)ccc1O [Niclosamide] | > 10000 nM | 97.1% | 0.39 µM | > 10000 nM | 98.7% | 0.11 µM |  |
| Cc1nc(N(C)C(=O)Cc2ccc(-c3ccccn3)cc2)sc1S(N)(=O)=O [Pritelivir] | > 10000 nM | 94.6% | 0.5 µM | > 10000 nM | 102% | 0.21 µM | selectivity index in keratinocytes [4]: > 250; selectivity index in fibroblasts [6]: > 400 |
| CC1(C)CC(=O)c2c(C(F)(F)F)nn(-c3ccc(C(N)=O)c(N[C@H]4CC[C@H](O)CC4)c3)c2C1 [SNX-2112] | > 10000 nM | 102% | 0.05 µM | 1140 nM | 107% | < 0.04 µM | toxicity in keratinocytes [8]: showed toxicity in keratinocytes |
| C=CC(=O)N1CC/C(=C\c2ccc(F)c([N+](=O)[O-])c2)C(=O)/C(=C/c2ccc(F)c([N+](=O)[O-])c2)C1 [VLX1570] |  |  |  |  |  | 0.16 µM | CC50 [9]: > 10000 nM; submerged Curve Class ([1]; triplicate): −2.5; IC50 [1, 12]: 6.67 µM; submerged Max Inhibition (%) ([1]; triplicate, 48HPI): 55.49%; CC50 [2]: 8410 nM; ALI Curve Class ([3]; triplicate): −1.1; ALI Max Inhibition (%) ([3]; triplicate, 48HPI): 101.22% |
| O=C(/C=C\n1cnc(-c2cc(C(F)(F)F)cc(C(F)(F)F)c2)n1)NNc1ccccn1 [Verdinexor] | > 10000 nM | 68.6% | 0.48 µM | > 10000 nM | 108% | 0.17 µM | inhibition of viral GFP expression in keratinocytes [4]: at least 50% |
| Fluoroemetine |  |  |  |  |  |  | CC50 [9]: > 10000 nM; CC50 [2]: > 10000 nM |
